Results: ChEMBL document CHEMBL3244051, “15,15-Ketals of natural prostaglandins and prostaglandin analogues. Synthesis and biological activities” (1978)
Calls of active or inactive are those of the source. The rule behind the calls is not given here.

Assays:
Rattus norvegicus [1] = assay: Abortifacient activity in sc dosed early pregnant Wistar rat assessed as decrease in serum progesterone level measured per animal administered in benzyl benzoate and castor oil on day 4 to day 7 of gestation measured on day 3, 5, 7 and 9 of gestation by RIA; type: functional
How it was run: (§1)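 Female Wistar rats mated at proestrus; sperm in vaginal smear next day defines day 1 of gestation. Dosed sc in 0.2 mL oil (benzyl benzoate:castor oil 1:3) on days 4–7; 4 rats/group. Orbital plexus blood taken days 3, 5, 7, 9 for serum progesterone by RIA; rats killed day 9, uteri inspected for abortion.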

[2] = […] activity in rat uterus assessed as uterine contraction relative to PGF2alpha; type: functional
How it was run: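 Isolated rat uterine horns held in salt solution matching extracellular fluid; contractions recorded isotonically as length change. One horn of each animal received test agent, the other the reference, in separate organ baths; n = 4 paired comparisons. Contraction height (mm) analysed by analysis of variance.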

Rattus norvegicus [3] = assay: Abortifacient activity in sc dosed early pregnant Wistar rat assessed as decrease in serum progesterone level administered in benzyl benzoate and castor oil on day 4 to day 7 of gestation measured on day 3, 5, 7 and 9 of gestation by RIA relative to PGF2alpha; type: functional; how it was run: as §1
Ileum = assay: Contraction of guinea pig ileum relative to PGF2alpha; type: functional, Cavia porcellus

With `CCCCC[C@H](O)/C=C/[C@@H]1[C@@H](C/C=C\CCCC(=O)O)[C@@H](O)C[C@H]1O` [DINOPROST] the Activity (Rattus norvegicus [1]) was 0.3 mg/day.
For `CCCCOC(=O)CCC/C=C\C[C@@H]1[C@@H](/C=C/C2(COc3ccccc3)OCCO2)[C@H](O)C[C@@H]1O`, the “fold change (FC)” value [2] was 10 and the “fold change (FC)” value (Rattus norvegicus [3]) was 30.
With `COC(=O)CCC/C=C\C[C@@H]1[C@@H](/C=C/C2(COc3ccccc3)OCCO2)[C@H](O)C[C@@H]1O` the “fold change (FC)” value [2] was >10, the “fold change (FC)” value (Ileum) was <0.1 and the “fold change (FC)” value (Rattus norvegicus [3]) was 100.
In the case of `COC(=O)CCC/C=C\C[C@@H]1[C@@H](/C=C/C2(COc3ccc(F)cc3)OCCO2)[C@H](O)C[C@@H]1O`, the “fold change (FC)” value [2] is reported as 10 and the “fold change (FC)” value (Rattus norvegicus [3]) is reported as 10.
With `CCCCCC1(/C=C/[C@@H]2[C@@H](C/C=C\CCCC(=O)O)[C@@H](O)C[C@H]2O)OCCO1` the “fold change (FC)” value [2] was 5 and the “fold change (FC)” value (Rattus norvegicus [3]) was 1.
With `CCCCCC(/C=C/[C@@H]1[C@@H](C/C=C\CCCC(=O)OC)[C@@H](O)C[C@H]1O)(OC)OC` the “fold change (FC)” value [2] was 0.1, the “fold change (FC)” value (Ileum) was <0.1 and the “fold change (FC)” value (Rattus norvegicus [3]) was <0.1.
In the case of `CCCCCC1(CC[C@@H]2[C@@H](C/C=C\CCCC(=O)OC)[C@@H](O)C[C@H]2O)OCCO1`, the “fold change (FC)” value [2] is reported as 1 and the “fold change (FC)” value (Rattus norvegicus [3]) is reported as <0.3.
For `CCCCCC1(/C=C/[C@@H]2[C@@H](C/C=C\CCCC(=O)OC)[C@@H](O)C[C@H]2O)OCCO1`, the “fold change (FC)” value [2] was 5, the “fold change (FC)” value (Ileum) was 0.1 and the “fold change (FC)” value (Rattus norvegicus [3]) was 1.
With `CCCCCC1(/C=C/[C@@H]2[C@@H](C/C=C\CCCC(=O)OC)[C@@H](O)C[C@H]2O)OCC(C)(C)CO1` the “fold change (FC)” value [2] was <0.1 and the “fold change (FC)” value (Rattus norvegicus [3]) was <0.3.
In the case of `COC(=O)CCC/C=C\C[C@@H]1[C@@H](CCC2(COc3ccccc3)OCCO2)[C@H](O)C[C@@H]1O`, the “fold change (FC)” value [2] is reported as >10 and the “fold change (FC)” value (Rattus norvegicus [3]) is reported as 10.
With `NC(CO)(CO)CO.O=C(O)CCC/C=C\C[C@@H]1[C@@H](/C=C/C2(COc3ccccc3)OCCO2)[C@H](O)C[C@@H]1O` the “fold change (FC)” value [2] was >10.
With `CCCCCC1(/C=C/[C@@H]2[C@@H](C/C=C\CCCC(=O)OC)[C@@H](O)C[C@H]2O)OCCCO1` the “fold change (FC)” value [2] was <0.1 and the “fold change (FC)” value (Rattus norvegicus [3]) was <0.3.
For `COC(=O)CCC/C=C\C[C@@H]1[C@@H](/C=C/C2(c3ccc(Cl)cc3)OCCO2)[C@H](O)C[C@@H]1O`, the “fold change (FC)” value [2] was 10 and the “fold change (FC)” value (Rattus norvegicus [3]) was 10.
With `O=C(O)CCC/C=C\C[C@@H]1[C@@H](/C=C/C2(COc3ccccc3)OCCO2)[C@H](O)C[C@@H]1O` the Activity (Rattus norvegicus [3]) was “Active”.
For `COC(=O)CCC/C=C\C[C@@H]1[C@@H](/C=C/C2(COc3cccc(C(F)(F)F)c3)OCCO2)[C@H](O)C[C@@H]1O`, the “fold change (FC)” value [2] was >10, the “fold change (FC)” value (Ileum) was <0.1 and the “fold change (FC)” value (Rattus norvegicus [3]) was 10.
For `O=C(O)CCC/C=C\C[C@@H]1[C@@H](/C=C/C2(COc3ccccc3)OCCO2)[C@H](O)C[C@@H]1O` [ETIPROSTON], the “fold change (FC)” value [2] was 10, the “fold change (FC)” value (Ileum) was 0.1 and the “fold change (FC)” value (Rattus norvegicus [3]) was 10.
With `COC(=O)CCC/C=C\C[C@@H]1[C@@H](/C=C/C2(CCc3ccccc3)OCCO2)[C@H](O)C[C@@H]1O` the “fold change (FC)” value [2] was >10 and the “fold change (FC)” value (Rattus norvegicus [3]) was 30.
